Experimental data from article PMC9361925 (RSC Advances, 2022).
Like-named read-outs stand apart in the source and are kept apart here.

What was measured:
[1] = system: hepatocellular carcinoma (HepG2, ATCC number HB-8065); experiment: MTT cytotoxicity assay, HepG2 cells; type: cell-based; conditions: Homo sapiens, HepG2, 72 h, read-out: IC50 HepG2
Summary of the method: (§1)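 Log-phase cells in DMEM with 7–10% FBS and penicillin/streptomycin (37 °C, 5% CO2) seeded at 3 × 10^4 cells per mL. Exposed 3 days to test compound in DMSO at 1.00, 0.25, 0.0625 and 0.0156 μg mL−1. MTT (5 mg mL−1 stock in 0.1 M PBS, pH 7.4) added for 4 h at 37 °C; formazan dissolved in DMSO, absorbance at 540 nm. Growth inhibition calculated relative to untreated controls.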

[2] = system: human embryonic kidney (HEK-293, ATCC number CRL-1573) cell line; experiment: MTT cytotoxicity assay, Hek-293 cells; type: cell-based; conditions: HEK293, 72 h, read-out: IC50 Hek-293
Summary of the method: as §1

[3] = system: lung (A549) cancer cell line; experiment: MTT cytotoxicity assay, A549 cells; type: cell-based; conditions: Homo sapiens, A549, 72 h, read-out: IC50 A549
Summary of the method: as §1

[4] = system: breast (MCF7, HTB-22™) cancer cell line; experiment: MTT cytotoxicity assay, MCF7 cells; type: cell-based; conditions: Homo sapiens, MCF7, 72 h, read-out: IC50 MCF7
Summary of the method: as §1

[5] = system: epidermoid carcinoma (KB, ATCC number CCL-17); experiment: MTT cytotoxicity assay, KB cells; type: cell-based; conditions: Homo sapiens, 72 h, read-out: IC50 KB
Summary of the method: as §1

SK-Lu-1 cells [6] = conditions: read-out: IC50 SK-Lu-1; cited from earlier work
[7] = system: hepatocellular carcinoma (HepG2, ATCC number HB-8065); conditions: read-out: IC50 HepG2; HepG2 cells; cited from earlier work
[8] = system: breast (MCF7, HTB-22™) cancer cell line; conditions: read-out: IC50 MCF7; MCF7 cells; cited from earlier work
[9] = system: epidermoid carcinoma (KB, ATCC number CCL-17); conditions: read-out: IC50 KB; KB cells; cited from earlier work
[10] = system: human embryonic kidney (HEK-293, ATCC number CRL-1573) cell line; conditions: read-out: IC50 Hek-293; non-cancerous Hek-293 cells; cited from earlier work
SK-Lu-1 cells [11] = experiment: Cell cycle analysis by flow cytometry; type: cell-based, human; conditions: 24 h
Summary of the method: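 Log-phase SK-LU-1 cells (3 × 10^5 per 25 cm2 flask) treated 24 h with test compound at 0.08, 0.16 or 0.32 μM. Controls: DMSO 0.05%, ellipticine 1.3 μM, vincristine 0.4 and 4 μM. Cells were PBS-washed and fixed in ice-cold 70% ethanol at −20 °C for 2 h. They were then treated with RNase A (1 mg mL−1, 37 °C, 15 min), stained with PI for 30 min and analysed by flow cytometry.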

SK-Lu-1 cells [12] = experiment: Annexin V FITC and PI flow cytometry assay for apoptosis; type: cell-based, human; conditions: 24 h; for % Necrotic cells: Annexin-V/PI (Q2-1); for % Late apoptosis cells: Annexin-V/PI (Q2-2); for % Early apoptosis cells: Annexin-V/PI (Q2-4); for % Total apoptosis cells: early + late
Summary of the method: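 SK-LU-1 cells (3 × 10^5 per 25 cm2 flask; DMEM, 7–10% FBS, penicillin/streptomycin, 37 °C, 5% CO2) exposed 24 h to test compound. Controls: DMSO 0.5%, ellipticine 1.3 μM, vincristine 0.4 and 4 μM. Cells were harvested, washed in cold PBS and resuspended in annexin-binding buffer. They were stained with FITC-annexin V plus PI (100 μg mL−1 working solution) for 15 min at room temperature, then diluted and analysed by flow cytometry.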

SK-Lu-1 cells [13] = experiment: Cell nucleus staining with Hoechst 33342; type: cell-based, human; conditions: 0.08 μM, 0.16 μM, and 0.32 μM, 24 h
[14] = system: caspase-3/7 activation in human lung SK-LU-1 cancer cells; experiment: Caspase-3/7 assay; type: cell-based; conditions: SK-LU-1 cells, 0.08 μM, 0.16 μM, and 0.32 μM
Summary of the method: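 SK-LU-1 cells (2 × 10^5 per well) incubated 5 h at 37 °C, 5% CO2, with test compound at 0.08, 0.16 or 0.32 μM. Controls: ellipticine 1.3 μM, vincristine 4 μM; solvent served as blank. Apo-ONE caspase-3/7 reagent was added, briefly shaken and left at room temperature for 1–18 h. Fluorescence was read at Ex 485/Em 530 nm. Activity = sample RFU minus blank RFU.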

## O=C1OCC2=C1C(c1ccc(Br)cn1)C1=C(N2)C(=O)c2ccccc2C1=O (stereo not drawn) [5o, 11-(5-Bromopyridin-2-yl)-4,11-dihydrobenzo[g]furo[3,4-b]quinoline-1,5,10(3H)-trione]
[1]
  IC50: > 2500 nM
[2]
  IC50: > 20000 nM
[3]
  IC50: > 2500 nM
[4]
  IC50: > 2500 nM
[5]
  IC50: > 2500 nM

## O=C1OCC2=C1C(c1ccccc1)C1=C(N2)C(=O)c2ccccc2C1=O (stereo not drawn) [5d, 11-(Phenyl)-4,11-dihydrobenzo[g]furo[3,4-b]quinoline-1,5,10(3H)-trione]
SK-Lu-1 cells [6]
  IC50: < 44 nM
[7]
  IC50: < 44 nM
[8]
  IC50: 1980 ± 40 nM
[9]
  IC50: 1540 ± 10 nM
[10]
  IC50: 1340 ± 10 nM

## O=C1OCC2=C1C(c1ccccc1O)C1=C(N2)C(=O)c2ccccc2C1=O (stereo not drawn) [5h, 11-(2-Hydroxyphenyl)-4,11-dihydrobenzo[g]furo[3,4-b]quinoline-1,5,10(3H)-trione]
[1]
  IC50: 630 ± 20 nM
[2]
  IC50: 2030 ± 60 nM
[3]
  IC50: 430 ± 10 nM
[4]
  IC50: 1610 ± 30 nM
[5]
  IC50: 570 ± 20 nM

## COc1cc(C2C3=C(COC3=O)NC3=C2C(=O)c2ccccc2C3=O)cc(OC)c1OC (stereo not drawn) [5m, 11-(3,4,5-Trimethoxyphenyl)-4,11-dihydrobenzo[g]furo[3,4-b]quinoline-1,5,10(3H)-trione]
[1]
  IC50: 20 ± 10 nM
[2]
  IC50: 30 ± 10 nM
[3]
  IC50: 620 ± 20 nM
[4]
  IC50: 120 ± 30 nM
[5]
  IC50: 20 ± 10 nM

## Cc1c2ccncc2c(C)c2c1[nH]c1ccccc12 [Ellipticine, reference compound]
[1]
  IC50: 1510 ± 50 nM
SK-Lu-1 cells [11]; SK-LU-1, 1.3 μM
  Percentage of cell by phases, % G0/G1: 10.09%
  Percentage of cell by phases, % G2/M: 71.29%
  Percentage of cell by phases, % S: 12.52%
[2]
  IC50: 6180 ± 110 nM
[3]
  IC50: 1600 ± 20 nM
[4]
  IC50: 1820 ± 30 nM
SK-Lu-1 cells [12]; SK-LU-1, 1.3 μM
  % Necrotic cells: 3.00%
  % Late apoptosis cells: 25.71%
  % Early apoptosis cells: 28.22%
  % Total apoptosis cells: 53.93%
[5]
  IC50: 1150 ± 10 nM

## N#Cc1ccc(C2C3=C(COC3=O)NC3=C2C(=O)c2ccccc2C3=O)cc1 (stereo not drawn) [5k, 4-(1,5,10-Trioxo-1,3,4,5,10,11-hexahydrobenzo[g]furo[3,4-b]quinolin-11-yl)benzonitrile]
[1]
  IC50: > 2500 nM
[2]
  IC50: > 20000 nM
[3]
  IC50: 2030 ± 50 nM
[4]
  IC50: > 2500 nM
[5]
  IC50: > 2500 nM

## COc1cccc(C2C3=C(COC3=O)NC3=C2C(=O)c2ccccc2C3=O)c1 (stereo not drawn) [5a, 11-(3-Methoxyphenyl)-4,11-dihydrobenzo[g]furo[3,4-b]quinoline-1,5,10(3H)-trione]
SK-Lu-1 cells [6]
  IC50: < 40 nM
[7]
  IC50: 460 ± 10 nM
SK-Lu-1 cells [11]; SK-LU-1, 0.08 μM
  Percentage of cell by phases, % G0/G1: 47.91%
  Percentage of cell by phases, % G2/M: 20.58%
  Percentage of cell by phases, % S: 30.45%
SK-Lu-1 cells [11]; SK-LU-1, 0.16 μM
  Percentage of cell by phases, % G0/G1: 0.58%
  Percentage of cell by phases, % G2/M: 82.17%
  Percentage of cell by phases, % S: 5.78%
SK-Lu-1 cells [11]; SK-LU-1, 0.32 μM
  Percentage of cell by phases, % G0/G1: 0.28%
  Percentage of cell by phases, % G2/M: 84.70%
  Percentage of cell by phases, % S: 4.05%
[8]
  IC50: > 2500 nM
SK-Lu-1 cells [13]
  changes in cell morphology (Hoechst staining): nucleus fragmentation and chromatin condensation
[14]
  caspase-3/7 activity as compared to Ellipticine (1.3 μM): 4-5 fold
[9]
  IC50: 1230 ± 10 nM
SK-Lu-1 cells [12]; SK-LU-1, 0.08 μM
  % Necrotic cells: 0.59%
  % Late apoptosis cells: 0.82%
  % Early apoptosis cells: 1.30%
  % Total apoptosis cells: 2.12%
SK-Lu-1 cells [12]; SK-LU-1, 0.16 μM
  % Necrotic cells: 2.64%
  % Late apoptosis cells: 2.40%
  % Early apoptosis cells: 7.23%
  % Total apoptosis cells: 9.63%
SK-Lu-1 cells [12]; SK-LU-1, 0.32 μM
  % Necrotic cells: 4.68%
  % Late apoptosis cells: 4.25%
  % Early apoptosis cells: 11.59%
  % Total apoptosis cells: 15.84%
[10]
  IC50: 9350 ± 440 nM

## O=C1OCC2=C1C(c1ccc(O)cc1)C1=C(N2)C(=O)c2ccccc2C1=O (stereo not drawn) [5i, 11-(4-Hydroxyphenyl)-4,11-dihydrobenzo[g]furo[3,4-b]quinoline-1,5,10(3H)-trione]
[1]
  IC50: > 2500 nM
[2]
  IC50: 6460 ± 150 nM
[3]
  IC50: 1590 ± 30 nM
[4]
  IC50: 2230 ± 60 nM
[5]
  IC50: > 2500 nM

## CC[C@]1(O)C[C@H]2CN(CCc3c([nH]c4ccccc34)[C@@](C(=O)OC)(c3cc4c(cc3OC)N(C=O)[C@H]3[C@@](O)(C(=O)OC)[C@H](OC(C)=O)[C@]5(CC)C=CCN6CC[C@]43[C@@H]65)C2)C1 [Vincristine, reference compound]
SK-Lu-1 cells [11]; SK-LU-1, 0.4 μM
  Percentage of cell by phases, % G0/G1: 52.28%
  Percentage of cell by phases, % G2/M: 6.72%
  Percentage of cell by phases, % S: 38.19%
SK-Lu-1 cells [11]; SK-LU-1, 4.0 μM
  Percentage of cell by phases, % G0/G1: 0.07%
  Percentage of cell by phases, % G2/M: 82.57%
  Percentage of cell by phases, % S: 13.93%
SK-Lu-1 cells [12]; SK-LU-1, 0.4 μM
  % Necrotic cells: 4.15%
  % Late apoptosis cells: 3.66%
  % Early apoptosis cells: 15.13%
  % Total apoptosis cells: 18.79%
SK-Lu-1 cells [12]; SK-LU-1, 4.0 μM
  % Necrotic cells: 3.62%
  % Late apoptosis cells: 4.71%
  % Early apoptosis cells: 19.93%
  % Total apoptosis cells: 24.64%

## O=C1OCC2=C1C(c1ccc([N+](=O)[O-])cc1)C1=C(N2)C(=O)c2ccccc2C1=O (stereo not drawn) [5j, 11-(4-Nitrophenyl)-4,11-dihydrobenzo[g]furo[3,4-b]quinoline-1,5,10(3H)-trione]
[1]
  IC50: > 2500 nM
[2]
  IC50: 7170 ± 160 nM
[3]
  IC50: 1120 ± 40 nM
[4]
  IC50: > 2500 nM
[5]
  IC50: > 2500 nM

## O=C1OCC2=C1C(c1cccnc1)C1=C(N2)C(=O)c2ccccc2C1=O (stereo not drawn) [5n, 11-(Pyridin-3-yl)-4,11-dihydrobenzo[g]furo[3,4-b]quinoline-1,5,10(3H)-trione]
[1]
  IC50: > 2500 nM
[2]
  IC50: 1810 ± 50 nM
[3]
  IC50: 610 ± 20 nM
[4]
  IC50: 1960 ± 40 nM
[5]
  IC50: 620 ± 10 nM

## COc1ccc(C2C3=C(COC3=O)NC3=C2C(=O)c2ccccc2C3=O)cc1OC (stereo not drawn) [5l, 11-(3,4-Dimethoxyphenyl)-4,11-dihydrobenzo[g]furo[3,4-b]quinoline-1,5,10(3H)-trione]
[1]
  IC50: 530 ± 20 nM
[2]
  IC50: 2230 ± 80 nM
[3]
  IC50: 1100 ± 20 nM
[4]
  IC50: 2280 ± 70 nM
[5]
  IC50: 520 ± 20 nM
